Data published in ChEMBL document CHEMBL1152781, “Design, synthesis, and structure-activity analysis of isoform-selective retinoic acid receptor beta ligands” (J Med Chem, 2009).
In brackets after ≈: the same amount, converted by molar mass. Blank lines part the entries; values can stand above or below the molecule they belong to. Activity calls are given as the source filed them. The calls are words filed in the database; no cut-off is given here.

Experiments:
[1] = target: T1, Retinoic acid receptor beta (Homo sapiens) (UniProt P10826); experiment: Activity at RARbeta1 expressed in mouse NIH3T3 cells at <10 uM by R-SAT assay relative to Am-580; assay type: cell-based
T1 sequence (whole entry): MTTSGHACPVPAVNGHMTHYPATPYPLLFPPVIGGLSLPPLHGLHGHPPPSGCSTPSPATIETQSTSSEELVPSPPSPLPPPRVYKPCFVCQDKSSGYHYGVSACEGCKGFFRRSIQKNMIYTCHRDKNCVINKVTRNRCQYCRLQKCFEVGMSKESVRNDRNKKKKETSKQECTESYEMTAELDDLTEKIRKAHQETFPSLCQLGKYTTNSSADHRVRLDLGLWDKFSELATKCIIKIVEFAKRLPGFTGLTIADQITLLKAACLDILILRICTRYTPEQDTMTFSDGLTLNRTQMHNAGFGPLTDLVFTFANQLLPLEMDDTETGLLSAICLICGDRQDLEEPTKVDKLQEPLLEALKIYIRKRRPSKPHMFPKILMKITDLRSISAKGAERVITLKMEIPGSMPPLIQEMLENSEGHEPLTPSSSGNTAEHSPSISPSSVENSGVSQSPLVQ
Outline: (§1)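 High-throughput cell-proliferation functional assay (R-SAT). Efficacy is expressed relative to reference agonist AM-580, which is set to 100%. pEC50 and efficacy are means of at least three experiments ± SD. […] Where marked, efficacy is the maximum at concentrations <10 µM.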

[2] = target: T2, Retinoic acid receptor beta (Homo sapiens, UniProt P10826); experiment: Agonist activity at RARbeta2 expressed in mouse NIH3T3 cells by R-SAT assay; assay type: functional, cell-based; details: for pEC50: nih3t3
T2 sequence (P10826 whole entry): T1 sequence (whole entry)

[3] = target: T3, Retinoic acid receptor alpha (Homo sapiens) (UniProt P10276); experiment: Activity at RARalpha expressed in mouse NIH3T3 cells at <10 uM by R-SAT assay relative to Am-580; assay type: cell-based; outline: as §1
T3 sequence (whole entry): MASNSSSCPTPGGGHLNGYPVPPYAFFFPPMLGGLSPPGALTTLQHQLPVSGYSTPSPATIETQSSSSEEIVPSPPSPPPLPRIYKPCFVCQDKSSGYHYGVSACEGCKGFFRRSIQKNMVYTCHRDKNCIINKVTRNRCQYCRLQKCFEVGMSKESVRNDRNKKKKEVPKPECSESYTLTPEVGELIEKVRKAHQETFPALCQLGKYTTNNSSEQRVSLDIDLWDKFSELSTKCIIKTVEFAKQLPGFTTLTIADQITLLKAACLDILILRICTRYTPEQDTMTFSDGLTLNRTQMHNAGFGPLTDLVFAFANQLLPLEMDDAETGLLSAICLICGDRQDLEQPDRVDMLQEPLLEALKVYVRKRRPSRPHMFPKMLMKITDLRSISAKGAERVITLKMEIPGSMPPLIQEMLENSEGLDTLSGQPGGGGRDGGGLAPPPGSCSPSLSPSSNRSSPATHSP

[4] = target: T4, Retinoic acid receptor gamma (Homo sapiens) (UniProt P13631); experiment: Activity at RARgamma expressed in mouse NIH3T3 cells by R-SAT assay relative to Am-580; assay type: cell-based; outline: as §1
T4 sequence (whole entry): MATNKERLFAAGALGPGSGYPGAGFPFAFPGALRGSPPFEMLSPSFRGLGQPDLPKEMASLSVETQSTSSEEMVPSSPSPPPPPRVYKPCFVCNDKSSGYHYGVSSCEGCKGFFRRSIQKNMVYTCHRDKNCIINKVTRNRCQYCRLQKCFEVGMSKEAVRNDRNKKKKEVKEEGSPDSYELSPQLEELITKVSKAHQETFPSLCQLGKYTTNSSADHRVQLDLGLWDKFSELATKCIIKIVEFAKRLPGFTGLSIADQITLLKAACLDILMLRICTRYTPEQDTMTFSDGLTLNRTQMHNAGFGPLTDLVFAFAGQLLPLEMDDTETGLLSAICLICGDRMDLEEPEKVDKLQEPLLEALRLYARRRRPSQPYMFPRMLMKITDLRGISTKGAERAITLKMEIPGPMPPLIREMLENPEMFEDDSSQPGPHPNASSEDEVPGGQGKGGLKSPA

[5] = target: T1, Retinoic acid receptor beta (Homo sapiens); experiment: Agonist activity at RARbeta2 expressed in mouse NIH3T3 cells by R-SAT assay relative to Am-580; assay type: functional, cell-based; outline: as §1
[6] = target: T5, Retinoic acid receptor gamma (Homo sapiens, UniProt P13631); experiment: Activity at RARgamma expressed in mouse NIH3T3 cells by R-SAT assay; assay type: cell-based; details: for pEC50: nih3t3
T5 sequence (P13631 whole entry): T4 sequence (whole entry)

[7] = target: T6, Retinoic acid receptor alpha (Homo sapiens, UniProt P10276); experiment: Activity at RARalpha expressed in mouse NIH3T3 cells by R-SAT assay; assay type: cell-based; details: for pEC50: nih3t3
T6 sequence (P10276 whole entry): T3 sequence (whole entry)

[8] = target: T1, Retinoic acid receptor beta (Homo sapiens); experiment: Activity at RARbeta1 expressed in mouse NIH3T3 cells by R-SAT assay relative to Am-580; assay type: cell-based; outline: as §1
[9] = Metabolic stability in human liver microsomes assessed as intrinsic clearance; assay type: ADME, Microsome
Outline: (§2)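 Liver microsomes, rat or human, as stated per line. Read-out is intrinsic clearance in µL/(min·mg) protein. Hepatic extraction was calculated without correcting for the unbound fraction of drug in plasma.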

[10] = target: T2, Retinoic acid receptor beta; experiment: Activity at RARbeta1 expressed in mouse NIH3T3 cells by R-SAT assay; assay type: cell-based
[11] = Metabolic stability in rat liver microsomes assessed as intrinsic clearance; assay type: ADME, Microsome; outline: as §2
[12] = Clearance in rat; assay type: ADME, organism-based; details: in vivo
NIH3T3 [13] = experiment: Selectivity for RARbeta2 expressed in mouse NIH3T3 cells over RARalpha expressed in mouse NIH3T3 cells; assay type: cell-based
MCF7 [14] = experiment: Inhibition of human MCF7 cell proliferation assessed as inhibition of DNA synthesis by [3H]thymidine incorporation assay; assay type: functional, cell-based
[15] = Aqueous solubility in phosphate buffer at pH 7.4; assay type: physicochemical
[16] = target: T1, Retinoic acid receptor beta (Homo sapiens); experiment: Activation of RARbeta2 expressed in HEK293 cells after 48 hrs by RARE-luciferase reporter gene assay; assay type: cell-based
NTERA2 = experiment: Induction of neurite outgrowth in human NTERA2 cells; assay type: functional, cell-based
NIH3T3 [17] = experiment: Selectivity for RARbeta2 expressed in mouse NIH3T3 cells over RARgamma expressed in mouse NIH3T3 cells; assay type: cell-based
[18] = target: T4, Retinoic acid receptor gamma (Homo sapiens); experiment: Activity at RARgamma expressed in mouse NIH3T3 cells at <10 uM by R-SAT assay relative to Am-580; assay type: cell-based; outline: as §1
[19] = Lipophilicity, Log P of the compound; assay type: physicochemical; details: octanol/water
Outline: (§3)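 Lipophilicity descriptors, cLogD at pH 7.4 and cLogP, are mostly calculated. Values in parentheses are experimentally determined.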

NIH3T3 [20] = experiment: Selectivity for RARbeta2 expressed in mouse NIH3T3 cells over RARbeta1 expressed in mouse NIH3T3 cells; assay type: cell-based
[21] = Distribution coefficient, log D of the compound; assay type: physicochemical; details: octanol/water; outline: as §3
MCF7 [22] = experiment: Inhibition of human MCF7 cell proliferation; assay type: functional, cell-based

- Efficacy [1]: 42%
- EC50 [2]: 39.8 nM
- Efficacy [3]: 35%
- Efficacy [4]: 63%
- Efficacy [5]: 85%
- EC50 [6]: 631 nM
SMILES: CCCCCCNC(=O)COc1nc(-c2ccc(C(=O)O)cc2)sc1C

- pEC50 [7]: > 5
- EC50 [2]: 63.1 nM
- Activity [8]: inactive
- Activity [4]: inactive
- Efficacy [5]: 62%
- pEC50 [6]: > 5
SMILES: CCCCCCCOc1ccc(-c2ccc(C(=O)O)cc2)cc1

- EC50 [7]: 631 nM
- microsomal CLint [9]: 36 µL/min/mg
- EC50 [10]: 398 nM
- microsomal CLint [11]: 10 µL/min/mg
- Efficacy [8]: 52%
- Efficacy [4]: 48%
- clearance [12]: 41 mL/min/kg
- Efficacy [5]: 106%
- EC50 [6]: 501 nM
SMILES: CCCCOCCOc1nc(-c2ccc(C(=O)O)c(F)c2)sc1C

- pEC50 [7]: > 5
- EC50 [2]: 63.1 nM
- Activity [8]: inactive
- Activity [4]: inactive
- Efficacy [5]: 78%
- pEC50 [6]: > 5
SMILES: CCCCOCCOc1ccc(-c2ccc(C(=O)O)cc2)cc1

- EC50 [7]: 2510 nM
- microsomal CLint [9]: 5 µL/min/mg
- EC50 [10]: 2000 nM
- solubility [15]: < 1 µg/mL
- Activity [16]: Active
- microsomal CLint [11]: 5 µL/min/mg
- Efficacy [8]: 29%
- Efficacy [18]: 31%
- logP [19]: 7.9
- logD [21]: 4.5
SMILES: CCCCCCCCc1ccc(-c2ccc(C(=O)O)cc2)cc1
- fold change (FC) (NIH3T3 [13]): 100
- Activity (MCF7 [14]): Active
- Activity (NTERA2): Active
- fold change (FC) (NIH3T3 [17]): 100
- fold change (FC) (NIH3T3 [20]): 100
- Activity (MCF7 [22]): Dose-dependent effect

- Efficacy [1]: 28%
- pEC50 [7]: > 5
- Efficacy [18]: 31%
- Efficacy [5]: 75%
SMILES: CC(C)CCCCOc1ccc(-c2ccc(C(=O)O)cc2)cc1

- pEC50 [2]: > 5
- Activity [5]: inactive
SMILES: CCCCCCNC(=O)COc1ccc(-c2ccc(C(=O)O)cc2)cc1

- pEC50 [2]: > 5
- Activity [5]: inactive
SMILES: CCCCCCCc1ccc(-c2ccc(C(=O)O)cc2C)cc1

- Efficacy [4]: 99%
SMILES: CC1(C)CCC(C)(C)c2cc(C(=O)Nc3ccc(C(=O)O)cc3)ccc21

- EC50 [2]: 100 nM
- EC50 [10]: 1000 nM
- Efficacy [8]: 49%
- Efficacy [5]: 70%
SMILES: CCCCCCCCOc1ccc(-c2ccc(C(=O)O)cc2)cc1

- EC50 [7]: 2000 nM
- EC50 [2]: 39.8 nM
- EC50 [10]: 398 nM
- Efficacy [8]: 54%
- Efficacy [4]: 84%
- Efficacy [5]: 114%
- EC50 [6]: 158 nM
SMILES: CCCCCCCCc1ccc(-c2ccc(C(=O)O)c(F)c2)cc1

- pEC50 [2]: > 5
- Activity [5]: inactive
SMILES: CCCCCCCCc1ccc(-c2ccc(C(=O)O)s2)cc1

- Efficacy [8]: 230%
SMILES: CCCCCCCc1ccc(-c2ccc(C(=O)O)cc2)cc1

- EC50 [2]: 126 nM
- Efficacy [5]: 50%
SMILES: CCCCCCCc1ccc(-c2ccc(C(=O)O)c(F)c2)cc1

- Efficacy [1]: 36%
- EC50 [7]: 1580 nM
- EC50 [2]: 20 nM
- microsomal CLint [9]: 8 µL/min/mg
- solubility [15]: 20 µg/mL (≈ 60.2 µM)
- Efficacy [18]: 37%
- Efficacy [5]: 108%
SMILES: CCCCOCCOc1ccc(-c2ccc(C(=O)O)c(F)c2)cc1

- pEC50 [2]: > 5
- Activity [5]: inactive
SMILES: CCCCCCCc1ccc(-c2ccc(C(=O)O)s2)cc1

- pEC50 [2]: > 5
- Activity [5]: inactive
SMILES: CCCCCCCOc1nc(-c2ccc(C(=O)O)cc2)sc1C

- EC50 [2]: 100 nM
- Efficacy [5]: 85%
SMILES: CCCCCCCCc1ccc(-c2ccc(C(=O)O)cc2F)cc1

- EC50 [2]: 631 nM
- Efficacy [5]: 84%
SMILES: CCCCCCCCc1ccc(-c2ccc(C(=O)O)c(C)c2)cc1

- EC50 [2]: 251 nM
- Efficacy [5]: 41%
SMILES: CCCCOCCOc1cc(C)c(-c2ccc(C(=O)O)cc2)cc1C

- EC50 [2]: 63.1 nM
- Efficacy [5]: 78%
SMILES: CCOCCOc1nc(-c2ccc(C(=O)O)cc2)sc1C

- EC50 [2]: 79.4 nM
- EC50 [10]: 1260 nM
- Efficacy [8]: 45%
- Efficacy [18]: 54%
- Efficacy [5]: 99%
SMILES: CCCCOCCOc1nc(-c2ccc(C(=O)O)cc2)sc1C

- EC50 [2]: 126 nM
- Efficacy [5]: 100%
SMILES: CCCOCCOc1nc(-c2ccc(C(=O)O)cc2)sc1C

- EC50 [2]: 100 nM
- Efficacy [5]: 37%
SMILES: CCCCCCCCc1ccc(-c2ccc(C(=O)O)cc2C)cc1

- EC50 [2]: 1000 nM
- Efficacy [5]: 93%
SMILES: CCCCCCCc1cnc(-c2ccc(C(=O)O)cc2)nc1

- EC50 [2]: 31.6 nM
- Activity [8]: inactive
- Efficacy [5]: 72%
SMILES: CCCCCCOc1ccc(-c2ccc(C(=O)O)cc2)cc1
